Reference: ChEMBL document CHEMBL4402517, “Rational modification of Mannich base-type derivatives as novel antichagasic compounds: Synthesis, in vitro and in vivo evaluation” (Bioorg Med Chem, 2019)
Calls of active or inactive are those of the source. No cut-off for these calls is given here.

Tests used:
[1] = (§1) Toxicity in BALB/c mouse infected with Trypanosoma cruzi MHOM/Pe/2011/Arequipa;DTU 5 bloodstream trypomastigote assessed as change in serum urea level in chronic phase at 20 mg/kg/day, po administered for 5 consecutive days starting from day 70 post infection and measured at day 76 post infection relative to control; format: organism-based; conditions: in vivo
[2] = (§2) Toxicity in BALB/c mouse infected with Trypanosoma cruzi MHOM/Pe/2011/Arequipa;DTU 5 bloodstream trypomastigote assessed as change in serum urea level in acute phase at 20 mg/kg/day, po administered for 5 consecutive days starting from day 8 post infection and measured on day 100 post infection by biochemical analysis relative to control; format: organism-based; conditions: in vivo
Trypanosoma cruzi [3] = experiment: Inhibition of Trypanosoma cruzi MHOM/Pe/2011/Arequipa;DTU 5 epimastigote Fe-SOD at 25 uM
How it was run: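 Fe-SOD excreted by exponentially growing T. cruzi Arequipa epimastigotes cultured in supplemented MTL at 28 °C. Protein quantified by Bradford. SOD activity measured by the Beyer–Fridovich method. IC50 from inhibition curves by nonlinear regression. Mean of three independent determinations ± standard deviation.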

Trypanosoma cruzi [4] = experiment: Antitrypanosomal activity against Trypanosoma cruzi MHOM/Pe/2011/Arequipa;DTU 5 epimastigote assessed as effect on parasite glycolytic pathway by measuring decrease in succinate excretion at IC50 after 72 hrs by H NMR method relative to control; format: functional; set-up: scale not given: the % may be the effect or the level left
How it was run: (§3)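 Cells were spun at 800 × g for 10 min and culture supernatants analysed by 1H NMR. Catabolite peaks were expressed as % variation versus untreated parasites.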

[5] = as §1, with “as increase” for “as change”, “serum total bilirubin” for “serum urea”, “infection” for “infection and”, “measured on” for “measured at”, “day 100” for “day 76”; format: organism-based; conditions: in vivo
[6] = as §1, with “infection” for “infection and”, “measured on” for “measured at”, “day 100” for “day 76”; format: organism-based; conditions: in vivo
[7] = Mutagenecity against Salmonella typhimurium TA1535 assessed as number of colonies at 200 ug/plate in absence of Sprague-Dawley rat S9 measured after 48 hrs by Ames test (reference value: 13.3 +/- 2.5); format: toxicity; conditions: salmonella enterica subsp. enterica serovar typhimurium, s9, 48 h
[8] = Mutagenecity against Salmonella typhimurium TA97a assessed as number of colonies at 66.7 ug/plate in presence of Sprague-Dawley rat S9 with metabolic activation measured after 48 hrs by Ames test (reference value: 55 +/- 7.1); format: toxicity, subcellular; conditions: salmonella enterica subsp. enterica serovar typhimurium, s9, 48 h
[9] = Mutagenecity against Salmonella typhimurium TA98 assessed as number of colonies at 7.4 ug/plate in presence of Sprague-Dawley rat S9 measured after 48 hrs by Ames test (reference value: 4 +/- 2); format: toxicity, subcellular; conditions: salmonella enterica subsp. enterica serovar typhimurium, s9, 48 h
[10] = Mutagenecity against Salmonella typhimurium TA 100 assessed as number of colonies at 66.7 ug/plate in presence of Sprague-Dawley rat S9 with metabolic activation measured after 48 hrs by Ames test (reference value: 47.3 +/- 5.7); format: toxicity, subcellular; conditions: salmonella enterica subsp. enterica serovar typhimurium, s9, 48 h
[11] = as §1, with “serum lactate dehydrogenase” for “serum urea”, “infection” for “infection and”, “measured on” for “measured at”, “day 100” for “day 76”; format: organism-based; conditions: in vivo
[12] = Mutagenecity against Salmonella typhimurium TA 100 assessed as number of colonies at 7.4 ug/plate in absence of Sprague-Dawley rat S9 with metabolic activation measured after 48 hrs by Ames test (reference value: 35.7 +/- 0.6); format: toxicity; conditions: salmonella enterica subsp. enterica serovar typhimurium, s9, 48 h
[13] = Mutagenecity against Salmonella typhimurium TA98 assessed as number of colonies at 7.4 ug/plate in absence of Sprague-Dawley rat S9 measured after 48 hrs by Ames test (reference value: 3 +/- 2.6); format: toxicity; conditions: salmonella enterica subsp. enterica serovar typhimurium, s9, 48 h
[14] = Mutagenecity against Salmonella typhimurium TA98 assessed as number of colonies at 66.7 ug/plate in presence of Sprague-Dawley rat S9 measured after 48 hrs by Ames test (reference value: 4 +/- 2); format: toxicity, subcellular; conditions: salmonella enterica subsp. enterica serovar typhimurium, s9, 48 h
Trypanosoma cruzi [15] = experiment: Antitrypanosomal activity against Trypanosoma cruzi MHOM/Pe/2011/Arequipa;DTU 5 epimastigote assessed as effect on parasite glycolytic pathway by measuring increase in pyruvate excretion at IC50 after 72 hrs by H NMR method relative to control; format: functional; how it was run: as §3
[16] = Mutagenecity against Salmonella typhimurium TA97a assessed as number of colonies at 200 ug/plate in absence of Sprague-Dawley rat S9 […] measured after 48 hrs by Ames test ( Rvb = 37 +/- 6.5); format: toxicity; conditions: salmonella enterica subsp. enterica serovar typhimurium, s9, 48 h
[17] = as §2, with “increase” for “change”, “alanine aminotransferase” for “urea”; format: organism-based; conditions: in vivo
[18] = Mutagenecity against Salmonella typhimurium TA 102 assessed as number of colonies at 200 ug/plate in presence of Sprague-Dawley rat S9 with metabolic activation measured after 48 hrs by Ames test (reference value: 72 +/- 1); format: toxicity, subcellular; conditions: salmonella enterica subsp. enterica serovar typhimurium, s9, 48 h
[19] = Mutagenecity against Salmonella typhimurium TA 100 assessed as number of colonies at 66.7 ug/plate in absence of Sprague-Dawley rat S9 with metabolic activation measured after 48 hrs by Ames test (reference value: 35.7 +/- 0.6); format: toxicity; conditions: salmonella enterica subsp. enterica serovar typhimurium, s9, 48 h
[20] = Mutagenecity against Salmonella typhimurium TA 100 assessed as number of colonies at 7.4 ug/plate in presence of Sprague-Dawley rat S9 with metabolic activation measured after 48 hrs by Ames test (reference value: 47.3 +/- 5.7); format: toxicity, subcellular; conditions: salmonella enterica subsp. enterica serovar typhimurium, s9, 48 h
[21] = Mutagenecity against Salmonella typhimurium TA97a assessed as number of colonies at 200 ug/plate in presence of Sprague-Dawley rat S9 with metabolic activation measured after 48 hrs by Ames test (reference value: 55 +/- 7.1); format: toxicity, subcellular; conditions: salmonella enterica subsp. enterica serovar typhimurium, s9, 48 h
Trypanosoma cruzi [22] = experiment: Antitrypanosomal activity against Trypanosoma cruzi MHOM/Pe/2011/Arequipa;DTU 5 bloodstream trypomastigotes infected in BALB/c mouse assessed as decrease in splenomegaly in acute phase at 20 mg/kg/day, po administered for 5 consecutive days starting from day 8 post infection relative to untreated control; format: functional; set-up: scale not given: the % may be the effect or the level left
How it was run: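 Female BALB/c mice (three per group) were infected i.p. with 5 × 10^5 Arequipa trypomastigotes and dosed orally at 20 mg/kg/day for 5 days in 5% DMSO/0.5% HPMC. Controls were uninfected and vehicle-only groups. At the end of the experiment spleens were weighed and expressed as % of body weight.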

[23] = Mutagenecity against Salmonella typhimurium TA 102 assessed as number of colonies at 7.4 ug/plate in absence of Sprague-Dawley rat S9 with metabolic activation measured after 48 hrs by Ames test (reference value: 78.7 +/- 7.8); format: toxicity; conditions: salmonella enterica subsp. enterica serovar typhimurium, s9, 48 h
[24] = as §1, with “serum alkaline phosphatase” for “serum urea”, “infection” for “infection and”, “measured on” for “measured at”, “day 100” for “day 76”; format: organism-based; conditions: in vivo
[25] = Mutagenecity against Salmonella typhimurium TA 100 assessed as number of colonies at 200 ug/plate in presence of Sprague-Dawley rat S9 with metabolic activation measured after 48 hrs by Ames test (reference value: 47.3 +/- 5.7); format: toxicity, subcellular; conditions: salmonella enterica subsp. enterica serovar typhimurium, s9, 48 h
[26] = as §2, with “increase” for “change”, “lactate dehydrogenase” for “urea”; format: organism-based; conditions: in vivo
[27] = as §2, with “alkaline phosphatase” for “urea”, “days” for “days starting from day 8 post infection”; format: organism-based; conditions: in vivo
[28] = as §2, with “creatine kinase muscle to brain ratio” for “urea”; format: organism-based; conditions: in vivo

Q: Which Activity [1] does the source give for O=C(CCN1CCN(c2ccc(C(F)(F)F)cc2)CC1)c1ccc(O)cc1 here?
A: > 10%

Q: What about the Activity [2] of the same compound?
A: > 10%

Q: What about the inhibition (Trypanosoma cruzi [3]) of the same compound?
A: Active

Q: And the Activity (Trypanosoma cruzi [4])?
A: 80%

Q: And the Activity [5]?
A: <= 20%

Q: And the Activity [6]?
A: > 10%

Q: Which results are given for O=C(CCN1CCN(c2ccc(Cl)cc2)CC1)c1ccc(O)cc1?
A: Activity [7]: 4; Activity [8]: 44; Activity [9]: 6; Activity [10]: 54.7; Activity [11]: > 10%; Activity [12]: 32.3; Activity [13]: 4; Activity [14]: 6.3; Activity (Trypanosoma cruzi [15]): 36%; Activity [16]: 32.3; Activity [17]: <= 20%; Activity [18]: 78; Activity [19]: 38; Activity [20]: 44.7; Activity [21]: 41; Activity (Trypanosoma cruzi [22]): 44%; Activity [23]: 72; Activity [24]: > 10%; Activity [25]: 42.3

Q: For O=C(Cn1ccnc1[N+](=O)[O-])NCc1ccccc1 [BENZNIDAZOLE], which Activity [26] is on record?
A: <= 10%

Q: And the Activity [27]?
A: > 10%

Q: What about the Activity [28] of the same compound?
A: > 10%
